Assay outcomes from PubChem.
HCV core dimer: inhibitors of HCV core protein dimerization, primary screen, biochemical, TR-FRET, high-throughput | AID 1899, 2009 | inhibition, % at 5 µM | TR-FRET GST/Flag-core106 dimerization, 1536-well | actives 0.33% (n = 300,000);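 active = inhibition above the mean of all tested compounds plus 3 SD, set per screening campaign, cut at about 45% in these data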
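Test system: GST/Flag-tagged HCV core106 proteins; Medium: KF-containing HEPES buffer, pH 7.45, DTT, CHAPS, BSA; Times: compound-protein-antibody incubation 4 h at 22.5 °C; Detection: TR-FRET 671 and 617 nm emission; Benchmarks: wells lacking GST-core106 and wells with excess unlabelled core106.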
ZTA counter: ZTA (EBV) inhibition in EBNA-1 counter-screen; P03206; ZTA-DNA binding, fluorescence polarization; inhibition, % at 11 µM; actives 0.15% (n = 320,000); in the data active = inhibition above about 33%
Target sequence (P03206 whole entry, looked up): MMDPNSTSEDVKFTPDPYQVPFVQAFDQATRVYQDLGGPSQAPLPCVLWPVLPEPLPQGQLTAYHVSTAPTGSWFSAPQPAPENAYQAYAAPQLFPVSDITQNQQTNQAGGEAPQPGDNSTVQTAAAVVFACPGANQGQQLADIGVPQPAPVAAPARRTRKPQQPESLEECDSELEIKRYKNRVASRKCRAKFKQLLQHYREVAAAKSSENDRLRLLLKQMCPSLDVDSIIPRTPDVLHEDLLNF
PfM18AAP inh: PfM18AAP inhibitors, malaria aminopeptidase, primary screen, biochemical, QFRET, recombinant enzyme | M18 aspartyl aminopeptidase (Plasmodium falciparum 3D7) | H-Glu-NHMec fluorogenic cleavage | inhibition, % at 7.35 µM | actives 1.2% (n = 290,000) | AID 1822, 2009;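 active = inhibition above the campaign mean inhibition over all tested compounds plus 3 SD, cut at about 28% in these data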;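 also: 0% = plate median of test compound wells and 100% = 2 mM ZnCl2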
ALR H2O2 inh: inhibitors of human ALR sulfhydryl oxidase, primary screen, biochemical, H2O2 detection, HRP-luminol luminescence, single point | purified ALR, DTT oxidation | actives 3.8% (n = 290,000) | inhibition, % (no concentration beside the values) | FAD-linked sulfhydryl oxidase ALR (Homo sapiens), P55789;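 active = mean replicate inhibition above about 79%, with every replicate also reaching it, limit read from the data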
Target sequence (P55789 whole entry, looked up): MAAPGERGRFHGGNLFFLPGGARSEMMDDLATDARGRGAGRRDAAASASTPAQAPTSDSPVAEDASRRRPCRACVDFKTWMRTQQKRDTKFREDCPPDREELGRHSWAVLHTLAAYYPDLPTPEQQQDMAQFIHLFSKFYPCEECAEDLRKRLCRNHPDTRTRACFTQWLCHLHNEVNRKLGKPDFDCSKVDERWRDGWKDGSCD
EBNA-1 inhibitor: EBNA-1 DNA-binding inhibitors, primary screen, biochemical, fluorescence polarization; inhibition, % at 14.8 µM; actives 0.34% (n = 300,000); in the data active = inhibition above about 28%
NS3 helicase inh: inhibitors of HCV NS3 helicase, primary screen, biochemical, Cy5 molecular beacon fluorescence | actives 0.56% (n = 290,000) | Hepatitis C virus NS3 helicase | AID 1800, 2009 | inhibition, % at 10.9 µM | NS3 helicase DNA unwinding;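 active = inhibition above the mean of all tested compounds plus 3 SD, set per campaign, cut at about 35% in these data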;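 also: 0% = DMSO wells and 100% = thioflavine S control wells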
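System: Hepatitis C virus NS3 helicase domain fragment enzyme | Reagent: Annealed dual-labelled DNA beacon duplex, ATP-started | Compound dosing: 10.9 µM single point, 0.8% DMSO | Incubation: 1 h reaction at 25 °C, ATP-initiated | Technique: Cy5 fluorescence | Evaluation: Percent inhibition from t60/t0 fluorescence ratio | Benchmarks: Low DMSO, high thioflavine S at 110 µM | Replication: Singlicate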
NS3 hel confirm: HCV NS3 helicase inhibitors, retest, confirmation, biochemical, Cy5 molecular beacon fluorescence, triplicate; NS3 helicase DNA unwinding; shares compounds with NS3 helicase inh; inhibition, % at 10.9 µM; actives 31% (n = 1,600);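 active = inhibition above the mean of all tested compounds plus 3 SD, cutoff set per campaign, cut at about 36% in these data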
DNA FID counter: compounds displacing fluorescent DNA intercalator, artefact control for HCV NS3 helicase inhibitor project, biochemical, FID fluorescence, triplicate; shares compounds with NS3 helicase inh; DNA fluorescent intercalator displacement; inhibition, % at 7.9 µM; actives 4% (n = 1,600); in the data active = inhibition above about 37%;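 also: 0% = vehicle and 100% = reference compound; higher means more displacement of ethidium bromide from the DNA hairpin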
* = called active by the depositor. This is a sample that favours compounds with a hit; in the whole collection about 5.2% have one here.

For Cn1cccc1/C=C1\C(=O)NC(=O)N(Cc2ccco2)C1=O the results were PfM18AAP inh 15 and NS3 helicase inh 24.
`COc1ccc(CC(=O)Nc2ccc3c(C(F)(F)F)cc(=O)oc3c2)cc1OC` gave HCV core dimer -1, ZTA counter 8, PfM18AAP inh 1, ALR H2O2 inh 2, EBNA-1 inhibitor -1, NS3 helicase inh 59*, NS3 hel confirm -13 and DNA FID counter -21.
For O=C1NC(=O)C2(Cc3ccccc3N3CCCC32)C(=O)N1 (stereo not drawn) the results were HCV core dimer 1, ZTA counter 8, PfM18AAP inh -4, ALR H2O2 inh 99*, EBNA-1 inhibitor 17 and NS3 helicase inh 1.
Screening COC(=O)[C@@H]1C[C@@]1(C)[C@@H](NP(=O)(c1ccccc1)c1ccccc1)c1ccccc1 returned HCV core dimer -2, ZTA counter 0, PfM18AAP inh 2, ALR H2O2 inh 0, EBNA-1 inhibitor 0 and NS3 helicase inh 2.
`CN1CC(C#N)C2(O)c3ccccc3CCC2C1` (stereo not drawn) gave HCV core dimer 2, ZTA counter -12, PfM18AAP inh -6, ALR H2O2 inh -3, EBNA-1 inhibitor -5 and NS3 helicase inh 2.
`C1=C(CCNCc2ccccc2)CCCC1` gave HCV core dimer -1, ZTA counter -7, PfM18AAP inh 4, ALR H2O2 inh -6, EBNA-1 inhibitor -2 and NS3 helicase inh 1.
COC(=O)CSC1=NN1c1cc(C)nc(N)n1 was read as HCV core dimer 0, ZTA counter 12, PfM18AAP inh 4, ALR H2O2 inh -7, EBNA-1 inhibitor 2 and NS3 helicase inh 4.
For N=Cc1c(O)n(-c2ccc(C34CC5CC(CC(C5)C3)C4)cc2)c(=O)[nH]c1=O the results were HCV core dimer 35, ZTA counter 21, PfM18AAP inh -3, ALR H2O2 inh -25, EBNA-1 inhibitor 29* and NS3 helicase inh 12.
For O=C1C2CCN(CC2)C12CC2c1ccc(C(F)(F)F)cc1 (stereo not drawn) the results were HCV core dimer 1, ZTA counter -7, PfM18AAP inh -5, ALR H2O2 inh -2, EBNA-1 inhibitor -15, NS3 helicase inh 39*, NS3 hel confirm -8 and DNA FID counter 20.
For N/C(=N\[N+](=O)[O-])N1CCN(C(=O)Oc2ccccc2)CC1 the results were HCV core dimer 7, ZTA counter 14, PfM18AAP inh -2, ALR H2O2 inh -8, EBNA-1 inhibitor -1 and NS3 helicase inh 9.
For CCN1C(=O)N(CC)C(=O)C2(Cc3ccccc3N3CCN(c4ccccc4)CC32)C1=O (stereo not drawn) the results were HCV core dimer 6, ZTA counter -12, PfM18AAP inh 1, ALR H2O2 inh 12, EBNA-1 inhibitor -9, NS3 helicase inh 45*, NS3 hel confirm -20 and DNA FID counter -32.
Screening Cc1ccc(N2C(=O)NC(=O)/C(=C\c3cc(C)n(-c4cc(C(=O)O)cc(C(=O)O)c4)c3C)C2=O)cc1 returned HCV core dimer 1, ZTA counter 20, PfM18AAP inh 19, ALR H2O2 inh 39, EBNA-1 inhibitor -5 and NS3 helicase inh 19.
Screening N#CC(Br)Br returned ZTA counter -10 and ALR H2O2 inh -37.
